Compounds with a hit are over-represented: about 2.3% of the library has one in this group of screens.
CHT inh – human CHT choline transport inhibition | Q9GZV3 | CHT-expressing cells, membrane potential dye, choline response; hits give low values | B-score at 10 µM | hit rate 0.86% among 310,000;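 active means B-score over 3 SD under the library average, and starting fluorescence ratio not unusually high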;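 further: choline stimulus applied at its EC90 after an EC20 pre-addition; B-score computed on integrated fluorescence ratio after choline addition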
Pemphigus Ab inh – blocks pemphigus antibody binding to human desmoglein-3; AID 588358; DSG3-coupled beads, scFv-anti-DSG3-GFP binding, flow cytometry; hits give low values; hit rate 0.48% among 310,000; binding (percent of control), % at 10 µM;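 active means binding more than 3 SD below its plate's average and above zero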;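 further: hits lower antibody fragment binding to DSG3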
T cell modulator – modulates CD8 T cell binding to vesicles | 2C CD8+ T cell-vesicle binding, flow cytometry; hits give low values | response (vesicle binding), % at 7 µM | hit rate 0.068% among 330,000 | AID 2052;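 active means response, share of CD8 T cells binding vesicles, and their 90th percentile fluorescence all below set limits, cut at about 80% in these data, passing the limit was not always enough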;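 further: values below 100% mean blocked vesicle binding to the CD8+ T cells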
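Assay system: 2C TCR transgenic mouse naive CD8+ T cells, MACS-purified | Read-out: CD8+ gate FL2 mean fluorescence as % of same-row positive control | Signal: High-throughput flow cytometry with anti-B7-1 and anti-CD8 staining | Timing: Binding step 1.5 h, 37 °C, antibody labelling 20 min, ice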
GPR7 antag – human neuropeptides B/W receptor 1 antagonism | GPR7-expressing cells, fluorescence antagonist assay | hit rate 1.1% among 290,000 | inhibition, % at 4.4 µM; in the data active means inhibition above about 16%, passing the limit was not always enough;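 further: cells stimulated with the agonist NPW; 0% = agonist with vehicle and 100% = vehicle without agonist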
Target sequence (P48145 whole entry, looked up): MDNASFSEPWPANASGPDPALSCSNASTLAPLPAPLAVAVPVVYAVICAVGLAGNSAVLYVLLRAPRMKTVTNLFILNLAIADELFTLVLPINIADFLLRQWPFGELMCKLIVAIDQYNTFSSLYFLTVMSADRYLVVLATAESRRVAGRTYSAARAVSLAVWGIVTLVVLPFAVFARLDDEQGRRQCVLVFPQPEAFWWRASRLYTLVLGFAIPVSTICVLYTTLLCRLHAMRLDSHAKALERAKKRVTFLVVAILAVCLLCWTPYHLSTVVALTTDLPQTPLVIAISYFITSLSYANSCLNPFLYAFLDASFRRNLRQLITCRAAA
p-CIP stab down – p/CIP protein destabilization | Q05BA5 | F442A p/CIP-EGFP cells, EGFP fluorescence, 16 h | decrease of EGFP signal, % at 10 µM | hit rate 0.01% among 290,000 | AID 1984;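 active means EGFP signal decrease of at least 30% at 10 µM or well 3 SD below plate mean, unless failing retest; inactive means the rest, including hits failing retest or dose response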
CHT allo act – human CHT allosteric activation; Q9GZV3; CHT-expressing cells, membrane potential dye, choline EC20; hits give high values; LV-AA mutant CHT in HEK293 cells; B-score at 10 µM; hit rate 0.49% among 310,000; AID 488977;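 active means initial fluorescence not abnormally high and integrated response B-score, plate-corrected, over 3 SD above library mean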
CHT block conf – human CHT inhibition, confirmatory screen; shares compounds with CHT inh; hit rate 70% among 2,400; CHT-expressing cells, choline membrane potential dye; LV-to-AA substituted CHT, HEK293 cells; AID 493221; CHT activity remaining % of control (hits give low values), % at 10 µM;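 active means choline transporter activity left, mean of duplicates at 10 µM, below buffer-only control mean minus 3 SD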;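 further: depolarization triggered by choline at its EC90 following an EC20 pre-addition; 0% = hemicholinium-3 full block and 100% = buffer-only control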
HEK293 MPD ctr – CHT inhibitor counter-screen hit in parental HEK293 cells; AID 493222; hit rate 4% among 2,400; shares compounds with CHT inh; membrane potential ratio readout (active if shifted either direction beyond buffer ±3SD; no single direction) at 10 µM; membrane potential dye, choline response; active = decrease or increase beyond buffer ±3SD;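 further: parental cells lack the transporter so any hit is non-specific; ratio is peak minus trough fluorescence over baseline after EC90 choline challenge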
The depositor's hits bear a star; i = inactive; . = not tested or not shown.

SMILES | CHT inh | Pemphigus Ab inh | T cell modulator | GPR7 antag | p-CIP stab down | CHT allo act | CHT block conf | HEK293 MPD ctr
O=c1c2ccccc2nc(-c2ccccc2)n1Cc1ccco1 | -6* | 100 | 260 | -8 | 0 | i | 70%* | i
CC(NC(=O)COC(=O)c1ccc2c(=O)n3c(nc2c1)CCCCC3)c1ccc(F)cc1 (centres undefined) | . | 96 | . | . | . | . | . | .
Cc1ccc(/C=C2\SC(=S)N(c3c(C)n(C)n(-c4ccccc4)c3=O)C2=O)cc1 | -5.4* | 100 | 342 | -14 | 1 | i | 60%* | i
CCc1ccc(Cn2nnc(C(=O)Nc3cccc(C)c3)c2N)cc1 | i | 99 | 56 | 11 | 2 | i | . | .
COc1ccc(OCCSc2nnnn2C2CCCCC2)cc1 | -11* | . | 164 | -5 | -4 | i | i | i
CC(C)c1ccc2c(c1)C1(NN=C(c3ccccc3)S1)C(=O)N2 (centres undefined) | -6.6* | 90 | 499 | -8 | -6 | i | 56%* | i
O=S(=O)(Nc1nc2ccccc2nc1NCc1ccco1)c1ccc(F)cc1 | -6.2* | 101 | 137 | -13 | -8 | i | i | i
COc1ccccc1NC(=O)CNS(=O)(=O)c1ccccc1 | -5.7* | . | 178 | -8 | -13 | i | i | i
Cc1onc(-c2c(F)cccc2Cl)c1C(=O)Nc1cc(S(=O)(=O)N2CCCCC2)ccc1O | . | 109 | . | . | . | . | . | .
CC(C)(C)C(=O)NNC(=O)c1cc2sccc2s1 | -5.8* | . | 954 | -5 | 0 | i | i | i
Cc1ccnc(SCc2cc(=O)c(OC(=O)c3cccs3)co2)n1 | i | 84 | 258 | -4 | 4 | i | . | .
C[C@@H]1CN([C@H](C)CO)C(=O)c2cccc(NS(=O)(=O)c3ccccc3)c2O[C@H]1CN(C)C | . | 96 | 181 | . | . | . | . | .
Nn1c(COc2ccccc2F)nnc1SCC(=O)NCC1CCCO1 (centres undefined) | . | 98 | . | . | . | . | . | .
COc1ccc(C(CNC(=O)c2cccc(S(=O)(=O)Nc3ccc(C)cc3)c2)N2CCCCC2)cc1 (centres undefined) | -14* | 108 | 179 | . | . | i | 12%* | i
Cc1ccc(NC(=O)CSc2nnnn2-c2ccc3c(c2)OCO3)cc1C | i | 97 | 265 | -8 | -5 | i | . | .
O=C(O)C1Nc2c(Cl)cc(Cl)cc2C2C=CCC12 (centres undefined) | i | 100 | 595 | -9 | -8 | i | . | .
Cc1ccc(-c2csc3ncn(CC#N)c(=O)c23)cc1 | -5.6* | 100 | 84 | 3 | 2 | i | 50%* | i
CC(=O)c1ccc(N2CCN(C(=O)C3CCCN(c4ncnc5c4nc4n5CCCCC4)C3)CC2)cc1 (centres undefined) | -5.9* | . | 190 | -11 | -1 | i | 32%* | i
CC(NC(=O)CN(c1cccc(C(F)(F)F)c1)S(=O)(=O)c1ccc(Cl)c([N+](=O)[O-])c1)c1ccccc1 (centres undefined) | -6.2* | 117 | 164 | 46* | -1 | i | i | i
Cc1cc(=O)n(C(C)c2ccccc2)n1C(C)c1ccccc1 (centres undefined) | . | 100 | . | . | . | . | . | .
COC(=O)c1cc(CSc2nc3ccccc3[nH]2)oc1C | i | 100 | 187 | 9 | -13 | i | . | .
COc1cc(N(C)C)c([N+](=O)[O-])cc1C(=O)NC(C)CNc1ccc([N+](=O)[O-])cc1Cl (centres undefined) | -5.6* | 97 | 156 | -4 | -12 | i | i | i
Cc1cccc(N=Cc2cc(Br)cc(Cl)c2O)c1 | -7.8* | 98 | 541 | 1 | -12 | i | 57%* | i
CCCNC(=O)c1ccc(COc2ccc(C)cc2)o1 | -5* | 93 | 231 | 20 | 4 | i | 52%* | i
CCOC(=O)c1cc(C(=O)NC(C)c2ccccc2)c(=O)[nH]c1C (centres undefined) | -12* | 98 | 160 | 0 | -9 | i | 26%* | i
SMILES | CHT inh | Pemphigus Ab inh | T cell modulator | GPR7 antag | p-CIP stab down | CHT allo act | CHT block conf | HEK293 MPD ctr
Cc1cccc(Cn2cnc3c(nnn3Cc3ccc(Cl)cc3)c2=O)c1 | i | 91 | 466 | -6 | -15 | i | . | .
CCCC[C@@H]1C[C@H]1[C@@H](NC(=O)c1cccs1)c1ccc(C(F)(F)F)cc1 | i | . | 454 | . | . | i | . | .
O=C(COC(=O)C1CCC1)Nc1cc(S(=O)(=O)N2CCCCC2)ccc1Cl | i | 90 | 297 | . | . | i | . | .
CCN(CC)CCCN1C=C2C(=O)C(C)(OC(=O)CCC(=O)OC)C(=O)C=C2C=C1C1CC1 (centres undefined) | -5.7* | 105 | 422 | . | . | i | 45%* | i
CCCCn1c(N)c(N(CCOC)C(=O)CCN2C(=O)C3CC=CCC3C2=O)c(=O)[nH]c1=O (centres undefined) | . | 107 | . | . | . | . | . | .
Cc1cc(C)nc(NS(=O)(=O)c2ccc(NC(=O)C3COc4ccccc4O3)cc2)n1 (centres undefined) | -6.4* | 101 | 313 | -4 | -14 | i | 41%* | i
CCOC(=O)CC1CCCCN1C(=O)c1cc(COc2cccc3cnccc23)on1 (centres undefined) | -5.4* | 117 | 234 | 21 | -22 | i | 69%* | i
O=C(COC(=O)c1cccc(S(=O)(=O)N2CCCCC2)c1)NCc1cccc(Cl)c1 | . | 115 | . | . | . | . | . | .
Cc1cc(C)c(NC(=O)c2ccc(CN3CCc4ccccc4C3)cc2)c(C)c1 | -11* | 99 | 164 | 3 | -2 | i | 18%* | i
C[C@H](CO)N1C[C@H](C)[C@@H](CN(C)C(=O)CCC(F)(F)F)OCc2cnnn2CCCC1=O | . | 106 | . | . | . | . | . | .
COCC(=O)Nc1cc(=O)n(C)c(=O)n1C | i | 100 | 220 | -3 | -2 | i | . | .
O=C1c2ccccc2C(=O)N1CCCOCc1c[nH]c(=O)[nH]c1=O | i | 95 | 188 | 3 | 7 | i | . | .
Cc1ccc(NC(=O)c2cc(N3C(=O)C=CC3=O)ccc2N2CCOCC2)cc1 | . | 86 | . | -2 | -21 | . | . | .
N#CCN1CCN(CCC(=O)Nc2ccc(OCc3ccccc3)cc2)CC1 | i | 109 | 353 | -1 | -1 | i | i | i
O=[N+]([O-])c1cc(Cl)cc(/C=N\Nc2ccccn2)c1O | i | 101 | 357 | -8 | 2 | i | . | .
OC(CCN1CCCCC1)(c1ccccc1)C1CCCCC1 (centres undefined) | i | . | 541 | 11 | -6 | i | . | .
O=C(C1CCCN(c2ncnc3c2nc2n3CCCCC2)C1)N1CCN(c2ccc(Cl)cc2)CC1 (centres undefined) | -7.8* | 97 | 222 | 14 | 1 | i | 40%* | i
